Assay results as given in ChEMBL document CHEMBL3421593, “Design, synthesis, and biological evaluation of ring-constrained novobiocin analogues as hsp90 C-terminal inhibitors” (ACS Med Chem Lett, 2015).
The source made the active and inactive calls. No cut-off for these calls is given here.

Key:
[1] = Antiproliferative activity against human SKBR3 cells; type: functional, cell-based; conditions: SK-BR-3
Method in brief: (§1)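 Breast cancer lines used were SKBr3 (estrogen receptor negative, Her2 overexpressing) and MCF-7 (estrogen receptor positive). Values are mean ± standard deviation from at least two separate experiments, each performed in triplicate.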

MCF7 [2] = experiment: Antiproliferative activity against human MCF7 cells; type: functional, cell-based; method in brief: as §1
[3] = target: T1, Heat shock protein HSP90 (Homo sapiens) (UniProt P07900+P08238); experiment: Inhibition of HSP90 in human MCF7 cells assessed as induction of Akt protein degradation at 5 times antiproliferative IC50 level incubated for 24 hrs by Western blotting method; type: cell-based
[4] = target: T1, Heat shock protein HSP90 (Homo sapiens); experiment: Inhibition of HSP90 in human MCF7 cells assessed as induction of Akt protein degradation at 0.2 to 10 uM incubated for 24 hrs by Western blotting method; type: cell-based
[5] = target: T1, Heat shock protein HSP90 (Homo sapiens); experiment: Inhibition of HSP90 in human MCF7 cells assessed as induction of Akt protein degradation at 0.5 times antiproliferative IC50 level incubated for 24 hrs by Western blotting method; type: cell-based
[6] = target: T1, Heat shock protein HSP90 (Homo sapiens); experiment: Inhibition of HSP90 in human MCF7 cells assessed as induction of Her2 protein degradation at 5 times antiproliferative IC50 level incubated for 24 hrs by Western blotting method; type: cell-based
[7] = target: T1, Heat shock protein HSP90 (Homo sapiens); experiment: Inhibition of HSP90 in human MCF7 cells assessed as induction of Raf1 protein degradation at 0.5 times antiproliferative IC50 level incubated for 24 hrs by Western blotting method; type: cell-based
[8] = target: T1, Heat shock protein HSP90 (Homo sapiens); experiment: Inhibition of HSP90 in human MCF7 cells assessed as induction of Raf1 protein degradation at 0.2 to 10 uM incubated for 24 hrs by Western blotting method; type: cell-based
[9] = target: T1, Heat shock protein HSP90 (Homo sapiens); experiment: Inhibition of HSP90 in human MCF7 cells assessed as induction of Her2 protein degradation at 0.2 to 10 uM incubated for 24 hrs by Western blotting method; type: cell-based
[10] = target: T1, Heat shock protein HSP90 (Homo sapiens); experiment: Inhibition of HSP90 in human MCF7 cells assessed as induction of Her2 protein degradation at 0.5 times antiproliferative IC50 level incubated for 24 hrs by Western blotting method; type: cell-based
MCF7 [11] = experiment: Effect on actin protein expression in human MCF7 cells at 0.2 to 10 uM incubated for 24 hrs by Western blotting method; type: cell-based; conditions: mcf7, 24 h
[12] = target: T1, Heat shock protein HSP90 (Homo sapiens); experiment: Inhibition of HSP90 in human MCF7 cells assessed as induction of Raf1 protein degradation at 5 times antiproliferative IC50 level incubated for 24 hrs by Western blotting method; type: cell-based
MCF7 [13] = experiment: Effect on HSP90 protein expression in human MCF7 cells at 0.2 to 10 uM incubated for 24 hrs by Western blotting method; type: cell-based; conditions: mcf7, 24 h

Compound: COc1cccc(-c2cc(C(=O)Nc3cc4ccc5c(c4oc3=O)NC(=O)C(CCN3CCN(C)CC3)O5)ccc2OC)c1 (stereo unspecified)
- IC50 [1]: 4.1 µM
- IC50 (MCF7 [2]): 5.68 µM

Compound: COc1cccc(-c2cc(C(=O)Nc3cc4ccc5c(c4oc3=O)NC(=O)C(CCN3CCNCC3)O5)ccc2OC)c1 (stereo unspecified)
- IC50 [1]: 5.44 µM
- IC50 (MCF7 [2]): 7.63 µM

Compound: COc1cccc(-c2cc(C(=O)Nc3cc4ccc5c(c4oc3=O)NC(=O)C(CCCN3CCNCC3)O5)ccc2OC)c1 (stereo unspecified)
- IC50 [1]: 9.08 µM
- IC50 (MCF7 [2]): 12.8 µM

Compound: COc1cccc(-c2cc(C(=O)Nc3cc4ccc5c(c4oc3=O)NC(=O)C(c3ccccc3)O5)ccc2OC)c1 (stereo unspecified)
- IC50 [1]: 48.2 µM
- IC50 (MCF7 [2]): > 50 µM

Compound: COc1cccc(-c2cc(C(=O)Nc3cc4ccc5c(c4oc3=O)NC(=O)C(CCCN3CCCCC3)O5)ccc2OC)c1 (stereo unspecified)
- inhibition [3]: Active
- inhibition [4]: Dose-dependent effect
- IC50 [1]: 0.78 µM
- inhibition [5]: Active
- inhibition [6]: Active
- inhibition [7]: Active
- inhibition [8]: Dose-dependent effect
- inhibition [9]: Dose-dependent effect
- inhibition [10]: Active
- Activity (MCF7 [11]): Non-toxic
- IC50 (MCF7 [2]): 0.85 µM
- inhibition [12]: Active
- Activity (MCF7 [13]): Non-toxic

Compound: COc1cccc(-c2cc(C(=O)Nc3cc4ccc5c(c4oc3=O)NC(=O)C(CCN3CCCCC3)O5)ccc2OC)c1 (stereo unspecified)
- IC50 [1]: 1.03 µM
- IC50 (MCF7 [2]): 1.04 µM

Compound: COc1cccc(-c2cc(C(=O)Nc3cc4ccc5c(c4oc3=O)NC(=O)C(CCNC3CCCCC3)O5)ccc2OC)c1 (stereo unspecified)
- IC50 [1]: 0.78 µM
- IC50 (MCF7 [2]): 1.16 µM

Compound: COc1cccc(-c2cc(C(=O)Nc3cc4ccc5c(c4oc3=O)NC(=O)C(CN3CCN(C(=O)OC(C)(C)C)CC3)O5)ccc2OC)c1 (stereo unspecified)
- IC50 [1]: > 50 µM
- IC50 (MCF7 [2]): > 50 µM

Compound: COc1cccc(-c2cc(C(=O)Nc3cc4ccc5c(c4oc3=O)NC(=O)C(Cc3ccc(C)cc3)O5)ccc2OC)c1 (stereo unspecified)
- IC50 [1]: > 50 µM
- IC50 (MCF7 [2]): > 50 µM

Compound: COc1cccc(-c2cc(C(=O)Nc3cc4ccc5c(c4oc3=O)NC(=O)C(CCCNC3CC4CCC3C4)O5)ccc2OC)c1 (stereo unspecified)
- IC50 [1]: 1.26 µM
- IC50 (MCF7 [2]): 1.34 µM

Compound: COc1cccc(-c2cc(C(=O)Nc3cc4ccc5c(c4oc3=O)NC(=O)C(CN3CCCC3)O5)ccc2OC)c1 (stereo unspecified)
- IC50 [1]: 15 µM
- IC50 (MCF7 [2]): 22.9 µM

Compound: COc1ccc(CC2Oc3ccc4cc(NC(=O)c5ccc(OC)c(-c6cccc(OC)c6)c5)c(=O)oc4c3NC2=O)cc1 (stereo unspecified)
- IC50 [1]: 8.37 µM
- IC50 (MCF7 [2]): 6.12 µM

Compound: COc1cccc(-c2cc(C(=O)Nc3cc4ccc5c(c4oc3=O)NC(=O)C(CCCN[C@]34CC6CC(C[C@@H](C6)C3)C4)O5)ccc2OC)c1 (stereo partly specified)
- inhibition [3]: Active
- IC50 [1]: 0.62 µM
- inhibition [5]: Active
- inhibition [6]: Active
- inhibition [7]: Active
- inhibition [10]: Active
- IC50 (MCF7 [2]): 0.72 µM
- inhibition [12]: Active

Compound: COc1cccc(-c2cc(C(=O)Nc3cc4ccc5c(c4oc3=O)NC(=O)C(CCN(C)C)O5)ccc2OC)c1 (stereo unspecified)
- IC50 [1]: 8.06 µM
- IC50 (MCF7 [2]): 11.4 µM

Compound: COc1cccc(-c2cc(C(=O)Nc3cc4ccc5c(c4oc3=O)NC(=O)C(CCCNC3CCCCC3)O5)ccc2OC)c1 (stereo unspecified)
- inhibition [3]: Active
- IC50 [1]: 0.2 µM
- inhibition [5]: Active
- inhibition [6]: Active
- inhibition [7]: Active
- inhibition [10]: Active
- IC50 (MCF7 [2]): 0.35 µM
- inhibition [12]: Active

Compound: COc1cccc(-c2cc(C(=O)Nc3cc4ccc5c(c4oc3=O)NC(=O)C(CCCCN3CCCC3)O5)ccc2OC)c1 (stereo unspecified)
- IC50 [1]: 2.5 µM
- IC50 (MCF7 [2]): 1.53 µM

Compound: COc1cccc(-c2cc(C(=O)Nc3cc4ccc5c(c4oc3=O)NC(=O)C(C(N)=O)O5)ccc2OC)c1 (stereo unspecified)
- IC50 [1]: > 50 µM
- IC50 (MCF7 [2]): 33.4 µM

Compound: COc1cccc(-c2cc(C(=O)Nc3cc4cc(OC)c(OC(C)=O)c(C)c4oc3=O)ccc2OC)c1
- IC50 [1]: 6 µM

Compound: COc1cccc(-c2cc(C(=O)Nc3cc4ccc5c(c4oc3=O)NC(=O)C(CCNC34C[C@H]6C[C@@H](C3)C[C@@H](C4)C6)O5)ccc2OC)c1 (stereo partly specified)
- IC50 [1]: 0.88 µM
- IC50 (MCF7 [2]): 1.09 µM

Compound: COc1cccc(-c2cc(C(=O)Nc3cc4ccc5c(c4oc3=O)NC(=O)C(CCNC3CC4CCC3C4)O5)ccc2OC)c1 (stereo unspecified)
- IC50 [1]: 0.68 µM
- IC50 (MCF7 [2]): 1.22 µM

Compound: COc1cccc(-c2cc(C(=O)Nc3cc4ccc(OCCN(C)C)c(OC)c4oc3=O)ccc2OC)c1
- IC50 [1]: 2 µM

Compound: COc1cccc(-c2cc(C(=O)Nc3cc4ccc5c(c4oc3=O)NC(=O)C(CCN3CCOCC3)O5)ccc2OC)c1 (stereo unspecified)
- IC50 [1]: 6.66 µM
- IC50 (MCF7 [2]): 7.44 µM

Compound: COc1cccc(-c2cc(C(=O)Nc3cc4ccc5c(c4oc3=O)NC(=O)C(Cc3ccc(Cl)cc3)O5)ccc2OC)c1 (stereo unspecified)
- IC50 [1]: > 50 µM
- IC50 (MCF7 [2]): > 50 µM

Compound: COc1cccc(-c2cc(C(=O)Nc3cc4ccc5c(c4oc3=O)NC(=O)C(CCCN3CCN(C)CC3)O5)ccc2OC)c1 (stereo unspecified)
- IC50 [1]: 1.76 µM
- IC50 (MCF7 [2]): 2.43 µM

Compound: COc1cccc(-c2cc(C(=O)Nc3cc4ccc5c(c4oc3=O)NC(=O)C(CCCN3CCCC3)O5)ccc2OC)c1 (stereo unspecified)
- IC50 [1]: 1.02 µM
- IC50 (MCF7 [2]): 1.49 µM

Compound: COc1cccc(-c2cc(C(=O)Nc3cc4ccc(O[C@H]5OC(C)(C)[C@@H](OC)[C@H](O)[C@@H]5O)c(OC)c4oc3=O)ccc2OC)c1
- IC50 [1]: 13.9 µM
- IC50 (MCF7 [2]): 9 µM

Compound: COc1cccc(-c2cc(C(=O)Nc3cc4ccc5c(c4oc3=O)NC(=O)C(Cc3ccccc3)O5)ccc2OC)c1 (stereo unspecified)
- IC50 [1]: 21.5 µM
- IC50 (MCF7 [2]): 22.1 µM

Compound: COc1cccc(-c2cc(C(=O)Nc3cc4ccc5c(c4oc3=O)NC(=O)C(CN3CCNCC3)O5)ccc2OC)c1 (stereo unspecified)
- IC50 [1]: 5.78 µM
- IC50 (MCF7 [2]): 5.27 µM

Compound: COc1cccc(-c2cc(C(=O)Nc3cc4ccc5c(c4oc3=O)NC(=O)C(C(=O)N3CCCC3)O5)ccc2OC)c1 (stereo unspecified)
- IC50 [1]: > 50 µM
- IC50 (MCF7 [2]): > 50 µM

Compound: COc1cccc(-c2cc(C(=O)Nc3cc4ccc5c(c4oc3=O)NC(=O)C(CCN3CCCC3)O5)ccc2OC)c1 (stereo unspecified)
- IC50 [1]: 3.49 µM
- IC50 (MCF7 [2]): 5.2 µM
